Reference: ChEMBL document CHEMBL1121837, “Synthesis and antischistosomal activity of certain pyrazolo[1,5-a]pyrimidines” (1981)

tested on: Schistosoma mansoni; assay: In vitro antischistosomal activity, minimum active concentration to cause severe damage or death of worms at 96 hr against Schistosoma mansoni; format: functional
Method in brief: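 Adult S. mansoni pairs (Puerto Rican strain, 46-day infection, recovered from mice) incubated at 37 °C, 2.0 mL medium per pair, in serumless medium with 50 µg/mL gentamycin sulfate. Compound dissolved in DMSO, final DMSO ≤1%. Worms examined by inverted microscope at intervals up to 96 h, when the final reading was taken.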

Row | Structure (SMILES) | MAC
1 | Cc1cc(O)n2nc(-c3ccccc3)cc2n1 | 100 µg/mL
2 | Cc1cccc(-c2cnn3c(O)cc(C)nc23)c1 | 100 µg/mL
3 | Cc1cccc(-c2cnn3c(O)cc(-c4ccccc4)nc23)c1 | 1 µg/mL
4 | Cc1cc(=S)n2nccc2n1C | >100 µg/mL
5 | Cc1cc(O)n2nc(-c3cccc(Cl)c3)cc2n1 | >100 µg/mL
6 | COc1cc(-c2cc3nc(C)cc(S)n3n2)cc(OC)c1OC | 1 µg/mL
7 | CCn1ccc(=S)n2nccc12 | 100 µg/mL
8 | Cc1cc(S)n2ncc(-c3ccccc3)c2n1 | 1 µg/mL
9 | Cn1ccc(=S)n2nc(-c3ccccc3)cc12 | 10 µg/mL
10 | Cc1cc(S)n2nc(-c3ccccc3)cc2n1 | 1 µg/mL
11 | CCOC(=O)c1cnn2c(S)cc(C)nc12 | 10 µg/mL
12 | Cc1cc(O)n2ncc(-c3ccccc3)c2n1 | 100 µg/mL
13 | Cc1cccc(-c2cnn3c(S)cc(C)nc23)c1 | 100 µg/mL
14 | Oc1ccnc2c(-c3ccccc3)cnn12 | 100 µg/mL
15 | COc1cc(-c2cc3nc(-c4ccccc4)cc(O)n3n2)cc(OC)c1OC | >100 µg/mL
16 | Sc1ccnc2c(-c3ccccc3)cnn12 | 1 µg/mL
17 | CCCn1ccc(=S)n2nc(-c3ccccc3)cc12 | 10 µg/mL
18 | COc1cc(-c2cc3nc(C)cc(O)n3n2)cc(OC)c1OC | >100 µg/mL
19 | Sc1ccnc2cc(-c3ccccc3)nn12 | 1 µg/mL
20 | CCn1ccc(=O)n2nccc12 | >100 µg/mL

Row | Structure (SMILES) | MAC
21 | Cc1cc(S)n2ncc(-c3ccc(Cl)cc3)c2n1 | 100 µg/mL
22 | CCOC(=O)c1cnn2c(O)cc(-c3ccccc3)nc12 | >100 µg/mL
23 | Oc1cc(-c2ccccc2)nc2cc(-c3ccccc3)nn12 | >100 µg/mL
24 | Cc1cc(=O)n2nccc2n1C | 100 µg/mL
25 | Sc1ccnc2ccnn12 | 1 µg/mL
26 | Cc1cc(S)n2nccc2n1 | 3.2 µg/mL
27 | Oc1cc(-c2ccccc2)nc2c(-c3ccc(Cl)cc3)cnn12 | 100 µg/mL
28 | CCCn1ccc(=O)n2nc(-c3ccccc3)cc12 | 100 µg/mL
29 | Cn1ccc(=O)n2nccc12 | >100 µg/mL
30 | Sc1cc(-c2ccccc2)nc2ccnn12 | 1 µg/mL
31 | Oc1cc(-c2ccccc2)nc2c(-c3ccccc3)cnn12 | 10 µg/mL
32 | Cn1c(-c2ccccc2)cc(=O)n2nc(-c3ccccc3)cc12 | 100 µg/mL
33 | Cn1ccc(=S)n2nccc12 | >100 µg/mL
34 | Oc1cc(-c2ccccc2)nc2ccnn12 | >100 µg/mL
35 | Sc1cc(-c2ccccc2)nc2cc(-c3ccccc3)nn12 | 1 µg/mL
36 | Cc1cccc(-c2cnn3c(S)ccnc23)c1 | 0.32 µg/mL
37 | Cc1cccc(-c2cnn3c(O)ccnc23)c1 | 100 µg/mL
38 | O=c1cc(-c2ccccc2)[nH]c2cc(-c3cccc(Cl)c3)nn12 | >100 µg/mL
39 | Oc1ccnc2cc(-c3ccccc3)nn12 | >100 µg/mL
40 | Cn1ccc(=O)n2nc(-c3ccccc3)cc12 | >100 µg/mL
